The values below come from ChEMBL document CHEMBL3108716, “Anti-inflammatory and chondroprotective activity of (+)-α-pinene: structural and enantiomeric selectivity” (2014).

The species named for test [1] is Homo sapiens. In words: Antiinflammatory activity against human primary chondrocytes assessed as inhibition of IL-1beta-induced NO production at 10 to 25 ug/ml after 30 mins by Griess method. In kind it is functional.
Test [2] can be described thus: Antiinflammatory activity against human primary chondrocytes assessed as inhibition of IL-1beta-induced NO production at 200 ug/ml after 30 mins by Griess method relative to IL-1beta treated control; values are per cent of control. The note with it: 0.5 h.
The species entered for test [3] is Homo sapiens. Briefly: Antiinflammatory activity against human primary chondrocytes assessed as inhibition of IL-1beta-induced iNOS protein expression level after 30 mins by Western blotting analysis relative to IL-1beta treated control. In kind it is functional. The gist of the method: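 Serum-starved primary human chondrocytes pretreated 30 min with compound in DMSO (≤0.1% final), then IL-1β 10 ng/mL for 24 h. Total extracts immunoblotted with mouse monoclonal anti-human iNOS and detected by chemifluorescence. Band intensity normalized to β-tubulin or actin and expressed relative to IL-1β alone. Mean ± SEM, ≥4 independent experiments; paired t test.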
A general note: Immunoblotting shows a protein as a band on a membrane.

Test [4] addresses T1, c-Jun N-terminal kinase, JNK (Homo sapiens) (UniProt P45983+P53779+P45984). In words: Inhibition of JNK activation in human primary chondrocytes assessed as reduction of IL-1beta-induced MMP13 mRNA expression at 200 ug/ml by quantitative RT-PCR analysis relative to IL-1beta treated control. The class given is cell-based. The gist of the method:
(§1)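 Serum-starved primary human chondrocytes exposed 12 h to IL-1β 10 ng/mL with or without 200 μg/mL compound, the compound added 30 min before the stimulus. MMP-1 and MMP-13 mRNA quantified by RT-PCR and expressed versus IL-1β-treated cells. Mean ± SEM of at least four independent experiments; paired t test.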

Test [5] has as its target T1, c-Jun N-terminal kinase, JNK (Homo sapiens). Briefly: Inhibition of JNK activation in human primary chondrocytes assessed as reduction of IL-1beta-induced MMP1 mRNA expression at 200 ug/ml by quantitative RT-PCR analysis relative to IL-1beta treated control. The class given is cell-based. The gist of the method:
as §1

Test [6] is filed under the species Homo sapiens. Briefly: Inhibition of NFkappaB activation in human primary chondrocytes assessed as reduction of IL-1beta-induced MMP13 mRNA expression at 200 ug/ml by quantitative RT-PCR analysis relative to IL-1beta treated control. In kind it is cell-based. The method, boiled down:
as §1

Test [7] is filed under the species Homo sapiens. In words: Inhibition of NFkappaB activation in human primary chondrocytes assessed as reduction of IL-1beta-induced MMP1 mRNA expression at 200 ug/ml by quantitative RT-PCR analysis relative to IL-1beta treated control. The class given is cell-based. The method, boiled down:
as §1

The target of test [8] is T1, c-Jun N-terminal kinase, JNK (Homo sapiens). Briefly: Inhibition of IL-1beta-induced JNK phosphorylation in human primary chondrocytes at 200 ug/ml by Western blotting analysis relative to IL-1beta treated control. The note with it: values are per cent of control. In kind it is cell-based.
For test [9], the system named is C28/I2. Briefly: Inhibition of NFkappaB activation in human C28/I2 cells assessed as reduction of IL-1beta-induced protein-DNA complex formation at 200 ug/ml after 30 mins by ELISA relative to IL-1beta treated control. The class given is cell-based. The gist of the method: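 C28/I2 cells pretreated 30 min ± 200 μg/mL compound, then IL-1β 10 ng/mL for 30 min. Nuclear extracts incubated with biotinylated NF-κB consensus oligonucleotide in a colorimetric ELISA-type binding assay; absorbance taken as amount of active NF-κB–DNA complexes. Specificity checked with 10-fold molar excess of unlabeled wild-type or mutant oligonucleotide. Mean ± SEM, four experiments.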
(In general: ELISA stands for enzyme-linked immunosorbent assay.)

The species named for test [10] is Homo sapiens. Briefly: Antiinflammatory activity against human primary chondrocytes assessed as inhibition of IL-1beta-induced iNOS mRNA expression after 30 mins by Western blotting analysis relative to IL-1beta treated control. In kind it is functional.
Test [11] is filed under the species Homo sapiens. In words: Antiinflammatory activity against human primary chondrocytes assessed as inhibition of IL-1beta-induced NO production after 30 mins by Griess method. The class given is functional. On the technique in general: The Griess reaction detects nitrite, a stable product of nitric oxide.
Test [12] is described as follows: Chondroprotective activity in human primary chondrocytes assessed as effect on IL-1beta-induced collagen2/1 mRNA expression at 200 ug/ml by quantitative RT-PCR analysis relative to IL-1beta treated control. In kind it is functional. The method, boiled down:
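Primary human chondrocytes treated 24 h with IL-1β 10 ng/mL with or without 200 μg/mL compound after a 30 min pretreatment; TIMP-1, collagen I and collagen II mRNA measured by RT-PCR relative to IL-1β-only cells. The collagen II/collagen I mRNA ratio served as a differentiation index. Mean ± SEM of ≥4 independent experiments; paired t test.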

For test [13], the target named is MAP kinase p38 (Homo sapiens) (UniProt O15264+Q15759+Q16539+P53778). In words: Inhibition of IL-1beta-induced p38 MAPK phosphorylation in human primary chondrocytes at 200 ug/ml by Western blotting analysis relative to IL-1beta treated control. In kind it is cell-based.
Test [14] can be described thus: Antiinflammatory activity against human primary chondrocytes assessed as IL-1beta-induced iNOS protein expression level after 30 mins by Western blotting analysis relative to IL-1beta treated control.
The subject of test [15] is C28/I2. In words: Inhibition of NFkappaB activation in human C28/I2 cells assessed as reduction of IL-1beta-induced IkappaBalpha phosphorylation at 200 ug/ml after 30 mins by Western blotting analysis relative to IL-1beta treated control; values are per cent of control.

The source made the active and inactive calls. The rule behind the calls is not given here.

With `CC1=C[C@@H](O)[C@@H]2C[C@@H]1C2(C)C`, the inhibition entry in the test listed under Homo sapiens [1] is “inactive”.
As to `CC1=CCC2CC1C2(C)C` (racemic) [ALPHA-PINENE], the level, % of control at 200 µg/mL in test [2] was found to be 40.6%.
On the same count and under the same terms, the figure for `C=C1CCC2CC1C2(C)C` (racemic) [BETA-PINENE] is 76.8%.
`C[C@H]1CC[C@H]2C[C@@H]1C2(C)C`: the inhibition entry in the test filed under Homo sapiens [3] is “Active”. Further, the inhibition entry in the test filed under Homo sapiens [1] was “inactive”.
In the case of `C=C1C(O)CC2CC1C2(C)C` (configuration not stated), in the test filed under Homo sapiens [1], the inhibition result is “inactive”.
On to `CC1=CC[C@@H]2C[C@H]1C2(C)C` [1R-(+)-ALPHA-PINENE], for which the inhibition entry (in test [4]; in test [5]; in the test filed under Homo sapiens [6]; in the test filed under Homo sapiens [7]; with C28/I2 [9]; in the test filed under Homo sapiens [10]) was “Active” each time. For the same compound, in test [8], the response, % of control was found to be 51.3%. Further, the inhibition result in the test filed under Homo sapiens [11] is “Dose-dependent effect”. Also, in [12], the “fold change (FC)” value is reported as 2.6. Further, the inhibition result in [13] was “inactive”. In test [14], the Activity is given as 24.4%. In [2], the level, % of control at 200 µg/mL is 31.5%. For the same compound, the level, % of control in the test on C28/I2 [15] was determined as 33.6%.
In [8], `CC1=CC[C@H]2C[C@@H]1C2(C)C` yielded a response, % of control of 65.8%. Moreover, the inhibition result in the test listed under Homo sapiens [3] is “Active”. In addition, the inhibition entry in [13] was “inactive”. In addition, the level, % of control at 200 µg/mL in test [2] was 58.1%. Also, the level, % of control in the test with C28/I2 [15] was 58.4%.
Turning to `CC1(C)[C@H]2CC[C@@H](CO)[C@H]1C2`, the inhibition result in the test listed under Homo sapiens [1] was “inactive”.
For the compound `CC1(C)[C@@H]2CC=C(C=O)[C@H]1C2`, in the test listed under Homo sapiens [1], the inhibition entry is “inactive”.
In the case of `CC1(C)C2CC=C(CO)C1C2` (configuration not stated), the inhibition result in the test filed under Homo sapiens [1] is “inactive”.
